Test results taken from ChEMBL document CHEMBL3871266, “Synthesis and cytotoxic activity of novel A-ring cleaved ursolic acid derivatives in human non-small cell lung cancer cells” (Eur J Med Chem, 2016).
Calls of active or inactive are those of the source. The calls are words filed in the database; no cut-off is given here.

Tests used:
[1] = Cytotoxicity against human NCI-H322 cells assessed as reduction in cell viability measured after 72 hrs by CellTiter-Blue cell viability assay; format: functional, cell-based; settings: Homo sapiens, NCI-H322, 72 h; read-out: IC50
Method in brief: (§1)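 Monolayer cultures in RPMI-1640 with 10% FBS at 37°C, seeded at 850 (H460 CTR5), 660 (H460 LKB1+/+) or 1780 (H322) cells/well so that the end point reaches 70–80% confluence. Treated 72h; vehicle 0.15% DMSO. CellTiter-Blue added until colour change (50–60, 80–90 or 100–120 min respectively), fluorescence read at 590 nm. IC50 by nonlinear regression; three independent experiments.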

[2] = Cytotoxicity against human LKB1-positive NCI-H460 cells assessed as reduction in cell viability measured after 72 hrs by CellTiter-Blue cell viability assay; format: functional, cell-based; settings: Homo sapiens, NCI-H460, 72 h; read-out: IC50; method in brief: as §1
[3] = Cytotoxicity against human NCI-H460 spheroids expressing CTR5 gene assessed as reduction in cell viability measured after 96 hrs by CellTiter-Glo luminescence viability assay; format: functional, cell-based; settings: NCI-H460, 96 h
Method in brief: (§2)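 Spheroids grown in round-bottom ultralow-attachment wells, 495 (H460 CTR5) or 650 (H322) cells/well. Drug exposure 96h with DMSO vehicle. CellTiter-Glo added, shaken 20 min, left 10 min, then luminescence read. IC50 by nonlinear regression; three independent experiments.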

[4] = Cytotoxicity against human NCI-H322 spheroids assessed as reduction in cell viability measured after 96 hrs by CellTiter-Glo luminescence viability assay; format: functional; settings: NCI-H322, 96 h; method in brief: as §2
NCI-H460 [5] = test: Induction of apoptosis in human NCI-H460 cells expressing CTR5 gene assessed as increase in cleavage of procaspase8 at 3 to 4.5 uM measured after 24 hrs by Western blot analysis; format: functional, cell-based
Method in brief: (§3)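 Cells were seeded at 3×10^5 (H460) or 4.2×10^5 (H322) per dish and treated 24h later with DMSO or a concentration series for 24h. Lysed in cold RIPA with phosphatase and protease inhibitors, then sonicated. 30 μg protein run on Bis-Tris gels and transferred to nitrocellulose or PVDF. Detection used infrared secondary antibodies on an Odyssey imager. Signal normalized to β-actin or GAPDH and to DMSO control; three independent experiments.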

NCI-H460 [6] = test: Induction of apoptosis in human NCI-H460 cells expressing CTR5 gene assessed as increase in cleavage of procaspase7 at 3 to 5.5 uM measured after 24 hrs by Western blot analysis; format: functional, cell-based; method in brief: as §3
NCI-H322 = test: Induction of apoptosis in human NCI-H322 cells assessed as increase in cleaved caspase7 level at 3 to 5.5 uM measured after 24 hrs by Western blot analysis; format: functional, cell-based; method in brief: as §3
NCI-H460 [7] = test: Induction of apoptosis in human NCI-H460 cells expressing CTR5 gene assessed as downregulation of Mcl1 short isoform expression at 3 to 4.5 uM measured after 24 hrs by Western blot analysis; format: functional, cell-based; method in brief: as §3
NCI-H460 [8] = test: Induction of apoptosis in human NCI-H460 cells expressing CTR5 gene assessed as viable cells at 20 uM measured after 72 hrs by Annexin V-Cy5/propidium iodide staining-based flow cytometry (reference value: 94.6%); format: functional; settings: NCI-H460, 72 h, read-out: Activity
NCI-H460 [9] = test: Induction of apoptosis in human NCI-H460 cells expressing CTR5 gene assessed as late apoptotic cells at 20 uM measured after 72 hrs by Annexin V-Cy5/propidium iodide staining-based flow cytometry (reference value: 2.7%); format: functional
NCI-H460 [10] = test: Induction of apoptosis in human NCI-H460 cells expressing CTR5 gene assessed as early apoptotic cells at 4 uM measured after 72 hrs by Annexin V-Cy5/propidium iodide staining-based flow cytometry (reference value: 1.8%); format: functional
NCI-H460 [11] = test: Induction of apoptosis in human NCI-H460 cells expressing CTR5 gene assessed as early apoptotic cells at 4 uM measured after 72 hrs in presence of autophagy inhibitor chloroquine by Annexin V-Cy5/propidium iodide staining-based flow cytometry (reference value: 1.8%); format: functional
NCI-H460 [12] = test: Induction of apoptosis in human NCI-H460 cells expressing CTR5 gene assessed as necrotic cells at 4 uM measured after 72 hrs in presence of autophagy inhibitor chloroquine by Annexin V-Cy5/propidium iodide staining-based flow cytometry (reference value: 0.9%); format: functional
NCI-H460 [13] = test: Decrease in mTOR level in human NCI-H460 cells expressing CTR5 gene at 3 to 5.5 uM measured after 24 hrs by Western blot analysis; format: functional, cell-based; method in brief: as §3
[14] = Upregulation of LC3-2 level in human NCI-H460 cells expressing CTR5 gene at 3.5 uM measured after 24 hrs by reverse-phase protein array method relative to control; format: functional, cell-based
[15] = Upregulation of Atg3 level in human NCI-H460 cells expressing CTR5 gene at 3.5 uM measured after 24 hrs by reverse-phase protein array method relative to control; format: functional, cell-based
[16] = biological target: Serine/threonine-protein kinase mTOR (Homo sapiens) (UniProt P42345); test: Inhibition of mTOR in human NCI-H460 cells expressing CTR5 gene assessed as decrease in S6 phosphorylation at S235/236 site by reverse-phase protein array method relative to control; format: cell-based
[17] = biological target: Serine/threonine-protein kinase mTOR (Homo sapiens) (UniProt P42345); test: Inhibition of mTOR in human NCI-H460 cells expressing CTR5 gene assessed as decrease in S6 phosphorylation at S240/44 site by reverse-phase protein array method relative to control; format: cell-based

inhibition [16]: 11.7%
inhibition [17]: 8.4%
SMILES: C=C(C)[C@@H]1CC[C@]2(C)[C@H](C[C@@H](F)C34OC(=O)[C@@]5(CC[C@@H](C)[C@H](C)[C@@H]35)CC[C@]42C)[C@@]1(C)CCC(=O)NCCC
IC50 [1]: 3.3 µM
IC50 [2]: 4.4 µM
IC50 [3]: 5.5 µM
IC50 [4]: 10 µM
Activity (NCI-H460 [5]): Active
Activity (NCI-H460 [6]): Active
Activity (NCI-H322): Active
Activity (NCI-H460 [7]): Dose-dependent effect
viability at 20 µM (NCI-H460 [8]): 94.3%
Activity (NCI-H460 [9]): 2%
Activity (NCI-H460 [10]): 7.6%
Activity (NCI-H460 [11]): 7.6%
Activity (NCI-H460 [12]): 3.6%
Activity (NCI-H460 [13]): Active
Activity [14]: 10.7%
Activity [15]: 5.1%
